Experimental data from ChEMBL document CHEMBL1124204, “Thiophene systems. 9. Thienopyrimidinedione derivatives as potential antihypertensive agents” (1988).

Key:
[1] = system: Rattus norvegicus; assay: Time to peak fall in systolic blood pressure in spontaneously hypertensive rats after oral administration of 1.25 mg/kg of the compound
[2] = system: Rattus norvegicus; assay: Evaluated for blood pressure lowering activity in spontaneously hypertensive rats (maximum change of systolic blood pressure (SBP)) at a dose of 1.25 mg/kg; type: functional, Artery
In short: (§1)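 Adult male SHR, conscious, restrained in a chamber at 32 °C. SBP measured indirectly by tail cuff with a pneumatic pulse transducer. After baseline, groups of 4–6 received a single oral gavage dose or vehicle (0.5% methylcellulose). SBP was read at 0.5, 1, 2, 3 and 4 h, and the maximum SBP change ± SEM was reported against the vehicle effect.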

[3] = system: Rattus norvegicus; assay: Evaluated for blood pressure lowering activity in spontaneously hypertensive rats (maximum change of systolic blood pressure (SBP)) at a dose of 10 mg/kg; type: functional, Artery
In short: as §1

[4] = system: Rattus norvegicus; assay: Time to peak fall in systolic blood pressure in spontaneously hypertensive rats after oral administration of 10 mg/kg of the compound
[5] = system: Rattus norvegicus; assay: Time to reach peak blood pressure lowering effect in spontaneously hypertensive rats after oral administration of 2.5 mg/kg of the compound
[6] = system: Rattus norvegicus; assay: Evaluated for blood pressure lowering activity in spontaneously hypertensive rats (maximum change of systolic blood pressure (SBP)) at a dose of 2.5 mg/kg; type: functional, Artery
In short: as §1

[7] = system: Rattus norvegicus; assay: Time to peak fall in systolic blood pressure in spontaneously hypertensive rats after oral administration of 0.5 mg/kg of the compound
[8] = species on record: Rattus norvegicus; assay: Peroral dose required to produce a 50 mmHg drop in systolic blood pressure (SBP) in the spontaneously hypertensive rats; type: functional; conditions: Artery, po
In short: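 Adult male SHR, conscious, tail-cuff indirect SBP at 32 °C. Groups of 4–6 were given single oral gavage doses of 0.5–20 mg/kg in 0.5% methylcellulose, with SBP followed over 4 h. The dose giving a 50 mmHg SBP fall (ED50SBP, mg/kg po) was calculated by regression analysis with 95% fiducial limits; n = animals tested.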

[9] = system: Rattus norvegicus; assay: Intravenous dose required to produce a 50% inhibition of the phenylephrine pressor response in the spontaneously hypertensive rats; type: functional
In short: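 Adult male SHR, anesthetized and bilaterally vagotomized. A carotid artery was cannulated for mean arterial pressure and a jugular vein for iv dosing. Phenylephrine pressor responses were measured before and after antagonist. The iv dose (μg/kg) giving 50% inhibition of the pressor response (ED50) was reported with fiducial limits.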

[10] = system: Canis familiaris; assay: Intravenous dose required to produce a 20-fold rightward shift in the phenylephrine dose-response curve in the dog; type: functional, Canis lupus familiaris
In short: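 Mongrel dogs, anesthetized and bilaterally vagotomized. Mean arterial pressure was recorded via carotid cannula, and drug was given iv through the jugular vein. Phenylephrine dose–response curves were run before and after antagonist. The iv dose (μg/kg) producing a 20-fold rightward shift (DR20) was calculated; n = animals tested.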

[11] = system: Rattus norvegicus; assay: Evaluated for blood pressure lowering activity in spontaneously hypertensive rats (maximum change of systolic blood pressure (SBP)) at a dose of 0.5 mg/kg; type: functional, Artery
In short: as §1

[12] = system: Rattus norvegicus; assay: Evaluated for blood pressure lowering activity in the conscious spontaneously hypertensive rats (SHR) (time to peak (h)) at a dose of 2.5 mg/kg; type: functional
In short: (§2)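 Conscious adult male SHR in restrainers at 32 °C, with tail-cuff and pulse-transducer SBP recording. Groups of 4–6 got a single gavage dose in 0.5% methylcellulose or vehicle alone. SBP was sampled at 0.5, 1, 2, 3 and 4 h post-dose, and the time (h) at which the peak SBP change occurred was recorded.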

[13] = system: Rattus norvegicus; assay: Evaluated for blood pressure lowering activity in the conscious spontaneously hypertensive rats (SHR) (time to peak (h)) at a dose of 5 mg/kg; type: functional
In short: as §2

[14] = system: Rattus norvegicus; assay: Evaluated for blood pressure lowering activity in spontaneously hypertensive rats (maximum change of systolic blood pressure (SBP)) at a dose of 5 mg/kg; type: functional, Artery
In short: as §1

[15] = system: Rattus norvegicus; assay: Evaluated for blood pressure lowering activity in the conscious spontaneously hypertensive rats (SHR) (time to peak (h)) at a dose of 10 mg/kg; type: functional
In short: as §2

[16] = system: Rattus norvegicus; assay: Time to reach peak blood pressure lowering effect in spontaneously hypertensive rats after oral administration of 20 mg/kg of the compound
[17] = system: Rattus norvegicus; assay: Evaluated for blood pressure lowering activity in spontaneously hypertensive rats (maximum change of systolic blood pressure (SBP)) at a dose of 20 mg/kg; type: functional, Artery
In short: as §1

COc1ccccc1N1CCN(CCn2c(=O)[nH]c3csc(C)c3c2=O)CC1.Cl
Time [1]: 1 h | Delta SBP [2]: -66 mmHg

COc1ccccc1N1CCN(CCn2c(=O)[nH]c3scc(C)c3c2=O)CC1.Cl.O
Delta SBP [3]: -56 mmHg | Time [4]: 0.5 h

CCOc1ccccc1N1CCN(CCn2c(=O)[nH]c3cscc3c2=O)CC1.Cl
Time [5]: 2 h | Delta SBP [6]: -79 mmHg

Cl.O=c1[nH]c2cscc2c(=O)n1CCN1CCN(c2ccc(F)cc2)CC1
Delta SBP [3]: -68 mmHg | Time [4]: 0.5 h

Cl.O=c1[nH]c2cscc2c(=O)n1CCN1CCN(c2ccccc2)CC1
Delta SBP [3]: -76 mmHg | Time [4]: 0.5 h

COc1ccccc1N1CCN(CCn2c(=O)[nH]c3cscc3c2=O)CC1.Cl
Time [7]: 0.5 h | ED50 [8]: 0.21 mg/kg | ED50 [9]: 0.0017 mg/kg | DR20 [10]: 3 µg/kg | Delta SBP [11]: -83 mmHg

COc1ccccc1N1CCN(CCn2c(=O)[nH]c3sccc3c2=O)CC1
ED50 [8]: 1 mg/kg | Time [1]: 0.5 h | ED50 [9]: 0.0154 mg/kg | DR20 [10]: 20 µg/kg | Delta SBP [2]: -50 mmHg

COc1ccccc1N1CCN(CCn2c(=O)c3sccc3n(C(=O)C(C)(C)C)c2=O)CC1
Delta SBP [6]: -62 mmHg | Time [12]: 0.5 h

COc1ccccc1N1CCN(CCn2c(=O)c3cscc3n(C(=O)C(C)(C)C)c2=O)CC1
Time [13]: 0.5 h | Delta SBP [14]: -69 mmHg

COc1ccccc1N1CCN(CCCn2c(=O)[nH]c3sccc3c2=O)CC1
Delta SBP [3]: -68 mmHg | Time [15]: 0.5 h

COc1ccccc1N1CCN(CCCn2c(=O)[nH]c3ccsc3c2=O)CC1
Delta SBP [3]: -43 mmHg | Time [4]: 0.5 h

COc1ccccc1N1CCN(CCn2c(=O)c3sccc3n(C)c2=O)CC1
Time [1]: 0.5 h | Delta SBP [2]: -56 mmHg

COc1ccccc1N1CCN(CCn2c(=O)c3cscc3n(C(=O)C(C)C)c2=O)CC1
Time [13]: 0.5 h | Delta SBP [14]: -53 mmHg

C#CCn1c(=O)n(CCN2CCN(c3ccccc3OC)CC2)c(=O)c2cscc21
Delta SBP [3]: -52 mmHg | Time [15]: 1 h

COc1ccc(N2CCN(CCn3c(=O)[nH]c4sccc4c3=O)CC2)cc1
Delta SBP [3]: -40 mmHg | Time [4]: 0.5 h

O=c1[nH]c2cscc2c(=O)n1CCN1CCN(c2ccc(Cl)cc2)CC1
Delta SBP [3]: -56 mmHg | Time [4]: 0.5 h

COc1ccccc1N1CCN(CCn2c(=O)[nH]c3sc(C)c(C)c3c2=O)CC1
Time [16]: 1 h | Delta SBP [17]: -50 mmHg

Cc1ccccc1N1CCN(CCn2c(=O)[nH]c3cscc3c2=O)CC1
Time [1]: 0.5 h | Delta SBP [2]: -36 mmHg

CCOC(=O)CCCn1c(=O)n(CCN2CCN(c3ccccc3OC)CC2)c(=O)c2cscc21
Delta SBP [3]: -87 mmHg | Time [4]: 0.5 h

C=CCn1c(=O)n(CCN2CCN(c3ccccc3OC)CC2)c(=O)c2cscc21
Delta SBP [3]: -50 mmHg | Time [4]: 1 h

O=c1[nH]c2sccc2c(=O)n1CCN1CCN(c2ccccc2Cl)CC1
Delta SBP [3]: -43 mmHg | Time [4]: 2 h

COc1cccc(N2CCN(CCn3c(=O)[nH]c4cscc4c3=O)CC2)c1
Time [16]: 0.5 h | Delta SBP [17]: -52 mmHg

CCCCCCCCn1c(=O)n(CCN2CCN(c3ccccc3OC)CC2)c(=O)c2cscc21
Delta SBP [3]: -54 mmHg | Time [15]: 2 h

CCOC(=O)CCCCn1c(=O)n(CCN2CCN(c3ccccc3OC)CC2)c(=O)c2sccc21
Time [5]: 0.5 h | Delta SBP [6]: -30 mmHg

Cc1ccccc1N1CCN(CCn2c(=O)[nH]c3ccsc3c2=O)CC1
Time [1]: 1 h | Delta SBP [2]: -33 mmHg
